According to ChEMBL document CHEMBL5724801, “EUbOPEN Chemogenomics Library - Multiplex” (2024):
Values joined by “and” are separate entries in the source; they are usually repeats but may differ in a detail not shown here. Equal values may be shown once.

Test system: HEK-293T
Experiment: Multiplex assay against HEK293T
Type: toxicity, cell-based
Settings: human
Outline: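 Tubulin, mitochondrial-mass and membrane-permeability phenotypes are per cents of healthy-nucleus cells. Cells were gated by CellPathfinder machine learning into Hoechst high-intensity objects or normal cells, normal cells into healthy, pyknosed or fragmented nuclei, and pyknosed cells into mitotic or apoptotic. Before that, live cells stained at seeding with Hoechst33342, BioTracker Green Microtubule Cytoskeleton Dye, MitoTracker Red and Annexin V Alexa Fluor 680 were imaged on a CQ1 microscope at 37°C and 5% CO2 after compound addition.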

[1] = 12 h, 1 µM, compound concentration 1 uM
[2] = 12 h, 10 µM, compound concentration 10 uM
[3] = 24 h, 1 µM, compound concentration 1 uM
[4] = 24 h, 10 µM, compound concentration 10 uM
[5] = 48 h, 1 µM, compound concentration 1 uM
[6] = 48 h, 10 µM, compound concentration 10 uM

## CCCCC[C@H](O)/C=C/[C@H]1[C@H](O)CC(=O)[C@@H]1CCCCCCC(=O)O [ALPROSTADIL]
[1]
  Population Apoptotic (%): 35% and 50%
  Population Fragmented Nuclei (%): 7% and 6%
  Population Healthy Nuclei (%): 79% and 80%
  Population Hoechst High Intensity Objects (%): 7% and 6%
  Population Membrane Permeable-Phenotype (%): 0%
  Population Mitochondria Different-Phenotype (%): 42% and 55%
  Population Mitotic Cells (%): 64% and 49%
  Population Normal (%): 92% and 93%
  Population Pyknosed Nuclei (%): 13%
  Population Tubulin-Different-Phenotype (%): 28% and 18%
  Total Cell Count: 471 and 392
[2]
  Population Apoptotic (%): 33%
  Population Fragmented Nuclei (%): 7%
  Population Healthy Nuclei (%): 78% and 75%
  Population Hoechst High Intensity Objects (%): 6% and 9%
  Population Membrane Permeable-Phenotype (%): 1% and 0%
  Population Mitochondria Different-Phenotype (%): 48% and 64%
  Population Mitotic Cells (%): 66%
  Population Normal (%): 93% and 90%
  Population Pyknosed Nuclei (%): 14% and 17%
  Population Tubulin-Different-Phenotype (%): 33% and 30%
  Total Cell Count: 318 and 309
[3]
  Population Apoptotic (%): 35% and 34%
  Population Fragmented Nuclei (%): 9% and 6%
  Population Healthy Nuclei (%): 79% and 85%
  Population Hoechst High Intensity Objects (%): 3% and 4%
  Population Membrane Permeable-Phenotype (%): 1% and 0%
  Population Mitochondria Different-Phenotype (%): 22% and 35%
  Population Mitotic Cells (%): 64% and 65%
  Population Normal (%): 96% and 95%
  Population Pyknosed Nuclei (%): 10% and 8%
  Population Tubulin-Different-Phenotype (%): 15% and 14%
  Total Cell Count: 605 and 526
[4]
  Population Apoptotic (%): 32% and 36%
  Population Fragmented Nuclei (%): 11% and 7%
  Population Healthy Nuclei (%): 76% and 79%
  Population Hoechst High Intensity Objects (%): 2% and 8%
  Population Membrane Permeable-Phenotype (%): 0%
  Population Mitochondria Different-Phenotype (%): 26% and 50%
  Population Mitotic Cells (%): 67% and 63%
  Population Normal (%): 97% and 91%
  Population Pyknosed Nuclei (%): 12%
  Population Tubulin-Different-Phenotype (%): 23% and 22%
  Total Cell Count: 439 and 345
[5]
  Population Apoptotic (%): 32% and 13%
  Population Fragmented Nuclei (%): 13% and 16%
  Population Healthy Nuclei (%): 79% and 77%
  Population Hoechst High Intensity Objects (%): 2% and 3%
  Population Membrane Permeable-Phenotype (%): 2% and 0%
  Population Mitochondria Different-Phenotype (%): 12% and 21%
  Population Mitotic Cells (%): 67% and 86%
  Population Normal (%): 97% and 96%
  Population Pyknosed Nuclei (%): 7% and 6%
  Population Tubulin-Different-Phenotype (%): 11% and 12%
  Total Cell Count: 1005 and 714
[6]
  Population Apoptotic (%): 25% and 20%
  Population Fragmented Nuclei (%): 15% and 14%
  Population Healthy Nuclei (%): 76% and 79%
  Population Hoechst High Intensity Objects (%): 2%
  Population Membrane Permeable-Phenotype (%): 1% and 0%
  Population Mitochondria Different-Phenotype (%): 17% and 30%
  Population Mitotic Cells (%): 75% and 80%
  Population Normal (%): 97%
  Population Pyknosed Nuclei (%): 7% and 6%
  Population Tubulin-Different-Phenotype (%): 15% and 14%
  Total Cell Count: 685 and 537
